According to ChEMBL document CHEMBL1800056, “Discovery of 2-(6-{[(6-fluoroquinolin-2-yl)methyl]amino}bicyclo[3.1.0]hex-3-yl)-N-hydroxypyrimidine-5-carboxamide (CHR-3996), a class I selective orally active histone deacetylase inhibitor” (J Med Chem, 2010):
pIC50: −log10 of the molar value. Active and inactive are the calls of the source. No cut-off for these calls is given here.

Experiments:
HCT-116 [1] = experiment: Antiproliferative activity against human HCT116 cells after 72 hrs by WST-1 assay; format: functional; settings: Homo sapiens, HCT-116, 72 h
Method in brief: (§1)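 Cells seeded at (1-5) × 10³/well in serum-containing medium for 24 h at 37 °C, 5% CO₂. Inhibitor added at 0.6-10000 nM for 72 h, with WST-1 pulse over the final 4 h. Formazan read at 450 nm (reference 650 nm). Expressed as % inhibition of vehicle response; GI50 is the concentration inhibiting 50% of vehicle response; n = 6 replicates.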

[2] = Ratio of GI50 for human HCT116 cells to IC50 for HDAC in human HeLa cell nuclear extracts
Method in brief: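 Cell/enzyme ratio = HCT116 GI50 divided by HDAC IC50. Enzyme: HeLa nuclear extract (10 μg protein), 5 min preincubation, then Fluor de Lys substrate 62.5 μM, 15 min at room temperature. Stopped with developer containing trichostatin A; fluorescence ex 355/em 455 nm; eight concentrations in duplicate. Cells: HCT116, 72 h exposure (0.6-10000 nM), WST-1 read at 450 nm, n = 6.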

[3] = AUC (0 to t) in plasma of CD1 mouse at 3 mg/kg, po; format: ADME, organism-based; set-up: dose 3 mg/kg, route oral
Method in brief: (§2)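 Oral cassette PK in CD1 mice: four compounds per cassette, each at 3 mg/kg po. AUC0-t (ng h/mL) measured in plasma and spleen; spleen/plasma AUC ratio reported.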

[4] = AUC (0 to t) in spleen of CD1 mouse at 3 mg/kg, po; format: ADME, organism-based; set-up: dose 3 mg/kg, route oral; method in brief: as §2
[5] = Clearance in mouse liver microsomes assessed as compound remaining after 30 mins; format: ADME, Microsome; settings: read-out: Activity
[6] = Clearance in human liver microsomes assessed as compound remaining after 30 mins; format: ADME, Microsome; settings: read-out: Activity
Cytochrome P450 2C19 [7] = molecular target: T1, Cytochrome P450 2C19 (Homo sapiens, UniProt P33261); experiment: Inhibition of CYP2C19; format: ADME
T1 sequence (P33261 whole entry): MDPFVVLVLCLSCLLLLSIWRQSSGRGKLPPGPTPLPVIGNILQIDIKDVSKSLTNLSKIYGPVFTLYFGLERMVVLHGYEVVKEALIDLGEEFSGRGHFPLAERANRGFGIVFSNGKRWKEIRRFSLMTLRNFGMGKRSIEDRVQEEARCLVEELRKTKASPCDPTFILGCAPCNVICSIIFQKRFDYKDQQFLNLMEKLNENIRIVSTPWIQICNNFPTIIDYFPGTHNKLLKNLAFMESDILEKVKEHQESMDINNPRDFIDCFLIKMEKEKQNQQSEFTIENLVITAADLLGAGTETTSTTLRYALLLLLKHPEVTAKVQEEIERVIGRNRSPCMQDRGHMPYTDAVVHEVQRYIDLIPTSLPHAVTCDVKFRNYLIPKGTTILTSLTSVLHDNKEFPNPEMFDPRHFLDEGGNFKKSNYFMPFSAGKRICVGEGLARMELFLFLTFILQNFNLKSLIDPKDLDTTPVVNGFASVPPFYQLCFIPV

Cytochrome P450 2D6 [8] = molecular target: T2, Cytochrome P450 2D6 (Homo sapiens, UniProt P10635); experiment: Inhibition of CYP2D6; format: ADME
T2 sequence (P10635 whole entry): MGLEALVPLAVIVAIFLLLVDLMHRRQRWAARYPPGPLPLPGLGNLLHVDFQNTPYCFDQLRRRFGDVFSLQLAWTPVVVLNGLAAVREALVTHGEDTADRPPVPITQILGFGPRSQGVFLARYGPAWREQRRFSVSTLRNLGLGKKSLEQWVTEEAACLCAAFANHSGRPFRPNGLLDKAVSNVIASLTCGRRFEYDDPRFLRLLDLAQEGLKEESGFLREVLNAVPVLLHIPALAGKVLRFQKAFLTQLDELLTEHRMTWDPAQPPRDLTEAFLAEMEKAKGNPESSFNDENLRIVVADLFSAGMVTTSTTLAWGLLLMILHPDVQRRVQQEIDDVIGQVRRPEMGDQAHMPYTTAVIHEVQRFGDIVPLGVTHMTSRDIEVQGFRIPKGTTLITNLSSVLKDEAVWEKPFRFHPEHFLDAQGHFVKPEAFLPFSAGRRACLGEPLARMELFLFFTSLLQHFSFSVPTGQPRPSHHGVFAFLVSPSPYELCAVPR

Cytochrome P450 3A4 [9] = molecular target: T3, Cytochrome P450 3A4 (Homo sapiens, UniProt P08684); experiment: Inhibition of CYP3A4; format: ADME
T3 sequence (P08684 whole entry): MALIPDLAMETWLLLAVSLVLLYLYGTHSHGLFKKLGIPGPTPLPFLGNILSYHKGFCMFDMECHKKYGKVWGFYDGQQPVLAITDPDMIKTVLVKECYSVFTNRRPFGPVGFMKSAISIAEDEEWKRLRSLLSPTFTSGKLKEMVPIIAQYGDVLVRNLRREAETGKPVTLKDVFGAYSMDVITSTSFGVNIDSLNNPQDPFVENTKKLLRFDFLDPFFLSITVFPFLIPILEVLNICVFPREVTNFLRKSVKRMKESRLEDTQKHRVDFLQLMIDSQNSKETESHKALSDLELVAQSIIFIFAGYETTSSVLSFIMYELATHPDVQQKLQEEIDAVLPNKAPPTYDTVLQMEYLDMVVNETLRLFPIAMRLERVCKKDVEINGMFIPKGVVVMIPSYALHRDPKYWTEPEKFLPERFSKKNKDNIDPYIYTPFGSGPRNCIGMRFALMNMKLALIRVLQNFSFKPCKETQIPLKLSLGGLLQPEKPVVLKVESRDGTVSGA

Cytochrome P450 2C19 [10] = molecular target: T1, Cytochrome P450 2C19; experiment: Inhibition of CYP 2C19 at < 10 uM; format: ADME
Cytochrome P450 2D6 [11] = molecular target: T2, Cytochrome P450 2D6; experiment: Inhibition of CYP2D6 at < 10 uM; format: ADME
Cytochrome P450 3A4 [12] = molecular target: T3, Cytochrome P450 3A4; experiment: Inhibition of CYP3A4 at < 10 uM; format: ADME
[13] = AUC (0 to t) in dog at 1 mg/kg, iv; format: ADME, organism-based, Canis lupus familiaris; set-up: dose 1 mg/kg, route intravenous; settings: plasma
Method in brief: (§3)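 Dog single dose: iv 1 mg/kg in 5% DMSO-HPβC (11.25% w/v); po 10 mg/kg in 5% DMSO-saline. AUC0-t in ng h/mL, clearance in (mL/min)/kg, t1/2 in h, F in %.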

[14] = Clearance in dog at 1 mg/kg, iv; format: ADME, organism-based, Canis lupus familiaris; set-up: dose 1 mg/kg, route intravenous; settings: in vivo; method in brief: as §3
[15] = AUC (0 to t) in dog at 10 mg/kg, po; format: ADME, organism-based, Canis lupus familiaris; set-up: dose 10 mg/kg, route oral; settings: plasma; method in brief: as §3
[16] = Oral bioavailability in dog at 10 mg/kg; format: ADME, organism-based, Canis lupus familiaris; settings: in vivo; method in brief: as §3
Histone deacetylase 2 = Histone deacetylase 2 (Homo sapiens, UniProt Q92769); experiment: Inhibition of human recombinant HDAC2 using fluor de Lys as substrate by fluorometric analysis
Histone deacetylase 2, sequence (Q92769 whole entry): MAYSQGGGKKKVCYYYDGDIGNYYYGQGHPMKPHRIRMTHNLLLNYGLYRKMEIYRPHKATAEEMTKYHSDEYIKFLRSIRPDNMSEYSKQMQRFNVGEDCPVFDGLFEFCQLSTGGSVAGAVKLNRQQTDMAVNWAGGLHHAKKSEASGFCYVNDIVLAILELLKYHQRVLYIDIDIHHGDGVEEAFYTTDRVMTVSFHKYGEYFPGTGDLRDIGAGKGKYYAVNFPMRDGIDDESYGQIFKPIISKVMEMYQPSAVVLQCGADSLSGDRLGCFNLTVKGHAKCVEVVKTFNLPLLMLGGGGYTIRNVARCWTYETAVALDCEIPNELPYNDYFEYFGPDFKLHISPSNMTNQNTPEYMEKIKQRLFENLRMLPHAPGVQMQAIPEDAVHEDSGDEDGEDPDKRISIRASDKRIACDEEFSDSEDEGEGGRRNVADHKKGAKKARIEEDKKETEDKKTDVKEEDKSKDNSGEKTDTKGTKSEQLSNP

Histone deacetylase 3 = Histone deacetylase 3 (Homo sapiens, UniProt O15379); experiment: Inhibition of human recombinant HDAC3 using fluor de Lys as substrate by fluorometric analysis
Histone deacetylase 3, sequence (O15379 whole entry): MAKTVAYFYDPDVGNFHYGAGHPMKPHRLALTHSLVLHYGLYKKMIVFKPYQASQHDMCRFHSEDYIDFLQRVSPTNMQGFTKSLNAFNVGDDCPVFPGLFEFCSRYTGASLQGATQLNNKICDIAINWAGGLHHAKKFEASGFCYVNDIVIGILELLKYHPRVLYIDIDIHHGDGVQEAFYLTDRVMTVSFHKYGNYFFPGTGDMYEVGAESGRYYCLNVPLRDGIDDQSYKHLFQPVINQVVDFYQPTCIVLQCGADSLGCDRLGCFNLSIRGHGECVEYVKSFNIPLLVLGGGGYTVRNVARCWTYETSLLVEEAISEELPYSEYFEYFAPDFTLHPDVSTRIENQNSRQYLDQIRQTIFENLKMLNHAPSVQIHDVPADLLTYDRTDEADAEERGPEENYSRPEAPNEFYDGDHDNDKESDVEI

Histone deacetylase 5 = Histone deacetylase 5 (Homo sapiens, UniProt Q9UQL6); experiment: Inhibition of human recombinant HDAC5 using fluor de Lys as substrate by fluorometric analysis
Histone deacetylase 5, sequence (Q9UQL6 whole entry): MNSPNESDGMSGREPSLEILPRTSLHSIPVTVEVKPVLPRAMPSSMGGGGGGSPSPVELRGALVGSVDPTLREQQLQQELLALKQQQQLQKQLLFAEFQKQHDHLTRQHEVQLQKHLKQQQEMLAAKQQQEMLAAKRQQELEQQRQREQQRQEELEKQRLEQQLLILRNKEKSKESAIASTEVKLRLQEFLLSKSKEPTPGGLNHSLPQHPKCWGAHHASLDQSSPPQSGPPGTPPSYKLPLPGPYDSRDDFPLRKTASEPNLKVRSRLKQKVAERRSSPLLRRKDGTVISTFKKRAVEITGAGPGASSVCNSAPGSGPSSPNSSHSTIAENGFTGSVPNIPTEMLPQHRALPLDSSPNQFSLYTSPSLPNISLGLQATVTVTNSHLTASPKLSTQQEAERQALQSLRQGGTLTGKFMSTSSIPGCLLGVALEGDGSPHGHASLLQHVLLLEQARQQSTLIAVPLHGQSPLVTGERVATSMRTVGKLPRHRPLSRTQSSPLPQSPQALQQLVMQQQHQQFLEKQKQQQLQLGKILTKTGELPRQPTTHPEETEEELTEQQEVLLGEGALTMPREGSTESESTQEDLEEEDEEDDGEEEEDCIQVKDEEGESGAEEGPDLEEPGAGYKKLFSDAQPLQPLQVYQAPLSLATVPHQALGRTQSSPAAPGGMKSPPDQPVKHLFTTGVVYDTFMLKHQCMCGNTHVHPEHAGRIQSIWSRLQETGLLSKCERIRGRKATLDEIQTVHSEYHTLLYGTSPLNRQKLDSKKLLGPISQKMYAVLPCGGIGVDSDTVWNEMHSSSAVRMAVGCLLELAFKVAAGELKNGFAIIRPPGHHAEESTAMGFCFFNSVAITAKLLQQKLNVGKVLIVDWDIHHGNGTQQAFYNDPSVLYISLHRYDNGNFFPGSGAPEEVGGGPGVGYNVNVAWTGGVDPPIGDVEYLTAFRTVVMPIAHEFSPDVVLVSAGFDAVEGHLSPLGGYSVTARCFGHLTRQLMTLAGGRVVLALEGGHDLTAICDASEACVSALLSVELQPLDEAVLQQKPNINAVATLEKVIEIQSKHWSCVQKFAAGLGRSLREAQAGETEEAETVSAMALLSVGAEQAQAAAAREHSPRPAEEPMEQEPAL

[17] = molecular target: Protein deacetylase HDAC6 (Homo sapiens, UniProt Q9UBN7); experiment: Inhibition of human recombinant HDAC6 using fluor de Lys as substrate by fluorometric analysis
Protein deacetylase HDAC6, sequence (Q9UBN7 whole entry): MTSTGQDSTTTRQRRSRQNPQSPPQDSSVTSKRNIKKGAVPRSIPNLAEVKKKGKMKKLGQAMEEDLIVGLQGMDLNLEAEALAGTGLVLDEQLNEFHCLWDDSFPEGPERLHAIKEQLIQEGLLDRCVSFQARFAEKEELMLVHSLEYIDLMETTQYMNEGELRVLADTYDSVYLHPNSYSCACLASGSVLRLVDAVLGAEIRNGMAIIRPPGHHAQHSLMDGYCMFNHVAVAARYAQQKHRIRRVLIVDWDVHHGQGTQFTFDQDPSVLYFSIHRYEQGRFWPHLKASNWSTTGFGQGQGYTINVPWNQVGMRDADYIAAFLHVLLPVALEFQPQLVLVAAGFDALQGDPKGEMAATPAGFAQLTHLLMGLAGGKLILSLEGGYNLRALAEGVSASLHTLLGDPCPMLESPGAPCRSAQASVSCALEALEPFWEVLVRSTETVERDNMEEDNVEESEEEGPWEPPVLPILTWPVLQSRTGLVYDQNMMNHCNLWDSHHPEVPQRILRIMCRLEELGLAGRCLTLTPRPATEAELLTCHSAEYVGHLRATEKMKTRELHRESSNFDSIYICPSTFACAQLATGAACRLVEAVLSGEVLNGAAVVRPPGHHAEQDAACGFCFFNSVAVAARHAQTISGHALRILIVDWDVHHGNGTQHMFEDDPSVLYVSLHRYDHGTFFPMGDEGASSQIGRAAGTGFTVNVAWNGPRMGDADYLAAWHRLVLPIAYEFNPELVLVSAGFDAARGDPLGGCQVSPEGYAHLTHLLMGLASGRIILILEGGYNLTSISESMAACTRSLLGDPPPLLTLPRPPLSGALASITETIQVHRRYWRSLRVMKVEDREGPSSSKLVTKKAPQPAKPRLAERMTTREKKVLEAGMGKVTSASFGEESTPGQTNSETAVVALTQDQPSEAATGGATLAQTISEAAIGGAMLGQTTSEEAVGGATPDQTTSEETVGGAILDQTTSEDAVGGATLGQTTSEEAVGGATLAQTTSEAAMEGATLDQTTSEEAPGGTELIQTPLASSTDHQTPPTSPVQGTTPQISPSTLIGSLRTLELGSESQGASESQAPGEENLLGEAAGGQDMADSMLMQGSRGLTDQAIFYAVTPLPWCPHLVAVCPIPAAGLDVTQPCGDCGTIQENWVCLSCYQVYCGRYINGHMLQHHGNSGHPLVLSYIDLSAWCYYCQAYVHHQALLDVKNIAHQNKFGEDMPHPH

HCT-116 [18] = experiment: Induction of apoptosis in human HCT116 cells assessed as PARP cleavage after 30 hrs by Western blot analysis; format: functional, cell-based
Method in brief: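 HCT116 cells seeded at 2 × 10⁴ cells/mL and treated 24 h later for 30 h. RIPA lysates run at 10 μg/lane on 4-12% gels. Blotted with antibodies to PARP and cleaved PARP (1:1000); GAPDH as loading control; ECL detection.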

LoVo = experiment: Antiproliferative activity against human LoVo cells after 72 hrs by WST-1 assay; format: functional; settings: Homo sapiens, LoVo, 72 h; method in brief: as §1
A2780 = experiment: Antiproliferative activity against human A2780 cells after 72 hrs by WST-1 assay; format: functional; settings: Homo sapiens, A2780, 72 h; method in brief: as §1
DU-145 = experiment: Antiproliferative activity against human DU145 cells after 72 hrs by WST-1 assay; format: functional; settings: DU-145, 72 h
Method in brief: (§4)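 Cells seeded at (1-5) × 10³/well in serum-containing medium for 24 h at 37 °C, 5% CO₂. Inhibitor added at 0.6-10000 nM for 72 h, with WST-1 pulse over the final 4 h. Formazan read at 450 nm (reference 650 nm).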

PC-3 = experiment: Antiproliferative activity against human PC3 cells after 72 hrs by WST-1 assay; format: functional; settings: PC-3, 72 h; method in brief: as §1
HepG2 = experiment: Antiproliferative activity against human HepG2 cells after 72 hrs by WST-1 assay; format: functional; settings: Homo sapiens, HepG2, 72 h; method in brief: as §1
MG-63 = experiment: Antiproliferative activity against human MG63 cells after 72 hrs by WST-1 assay; format: functional; settings: Homo sapiens, MG-63, 72 h; method in brief: as §1
MIA PaCa-2 = experiment: Antiproliferative activity against human MIAPaCa2 cells after 72 hrs by WST-1 assay; format: functional; settings: Homo sapiens, MIA PaCa-2, 72 h; method in brief: as §1
A549 = experiment: Antiproliferative activity against human A549 cells after 72 hrs by WST-1 assay; format: functional; settings: Homo sapiens, A549, 72 h; method in brief: as §1
COR-L23 [19] = experiment: Antiproliferative activity against human COR-L23 cells after 72 hrs by WST-1 assay; format: functional; settings: Homo sapiens, COR-L23, 72 h; method in brief: as §1
COR-L23 [20] = experiment: Antiproliferative activity against doxorubicin-resistant human COR-L23 cells after 72 hrs by WST-1 assay; format: functional; settings: Homo sapiens, COR-L23, 72 h; method in brief: as §1
HuT78 = experiment: Antiproliferative activity against human HUT78 cells after 72 hrs by WST-1 assay; format: functional; settings: HuT78, 72 h; method in brief: as §4
U-937 = experiment: Antiproliferative activity against human U937 cells after 72 hrs by WST-1 assay; format: functional; settings: Homo sapiens, U-937, 72 h; method in brief: as §1
HCT-116 [21] = experiment: Cell cycle arrest in human HCT116 cells assessed as accumulation at sub-G1 phase at 300 nM after 15 hrs by propidium iodide staining based flow cytometric analysis; format: functional
HCT-116 [22] = experiment: Cell cycle arrest in human HCT116 cells assessed as accumulation at G1 phase at 300 nM after 15 hrs by propidium iodide staining based flow cytometric analysis; format: functional
HCT-116 [23] = experiment: Cell cycle arrest in human HCT116 cells assessed as accumulation at S phase at 300 nM after 15 hrs by propidium iodide staining based flow cytometric analysis; format: functional
HCT-116 [24] = experiment: Cell cycle arrest in human HCT116 cells assessed as accumulation at G2/M phase at 300 nM after 15 hrs by propidium iodide staining based flow cytometric analysis; format: functional
Spleen = experiment: Ratio of AUC (0 to t) in spleen to plasma of CD1 mouse at 3 mg/kg, po; settings: in vivo

Structure (SMILES) | GI50 (HCT-116 [1]) [nM] | Ratio [2] | AUC(0-t) [3] [ng·h/mL] | AUC(0-t) [4] [ng·h/mL] | remaining at 0.5 h [5] [%] | remaining at 0.5 h [6] [%] | pIC50 (Cytochrome P450 2C19 [7]) | pIC50 (Cytochrome P450 2D6 [8]) | pIC50 (Cytochrome P450 3A4 [9]) | inhibition (INH) (Cytochrome P450 2C19 [10]) | inhibition (INH) (Cytochrome P450 2D6 [11]) | inhibition (INH) (Cytochrome P450 3A4 [12]) | AUC(0-t) [13] [ng·h/mL] | clearance [14] [mL/min/kg] | AUC(0-t) [15] [ng·h/mL] | bioavailability [16] [%] | pIC50 (Histone deacetylase 2) | pIC50 (Histone deacetylase 3) | pIC50 (Histone deacetylase 5) | pIC50 [17] | also measured
O=C(NO)c1cnc(N2C[C@@H]3[C@H](C2)[C@H]3NCc2ccc(Cl)cc2)nc1 | 210 | 16 | 58 | 436 | 43 | 38 | 4.30 | 5.00 | < 4.30 | Not Active | Not Active | Not Active | 265 | 63 | 1480 | 56 | 7.85 | 8.00 | 6.30 | 5.48 | Activity (HCT-116 [18]): Active; GI50 (LoVo): 310 nM; GI50 (A2780): 410 nM; GI50 (DU-145): 92 nM; GI50 (PC-3): 260 nM; GI50 (HepG2): 470 nM; GI50 (MG-63): 1600 nM; GI50 (MIA PaCa-2): 620 nM; GI50 (A549): 500 nM; GI50 (COR-L23 [19]): 210 nM; GI50 (COR-L23 [20]): 1100 nM; GI50 (HuT78): 60 nM; GI50 (U-937): 120 nM; Activity (HCT-116 [21]): 23%; Activity (HCT-116 [22]): 33%; Activity (HCT-116 [23]): 11%; Activity (HCT-116 [24]): 33%; Ratio (Spleen): 7.5
O=C(NO)c1cnc(N2C[C@@H]3[C@H](C2)[C@H]3NCc2ccc3cc(F)ccc3n2)nc1 [NANATINOSTAT] | 72 | 9 | 93 | 775 | 31 | 21 | < 4.30 | < 4.30 | 5.00 | Not Active | Not Active | Not Active | 241 | 70 | 950 | 40 | 8.40 | 8.15 | 6.70 | 5.68 | Activity (HCT-116 [18]): Active; GI50 (LoVo): 140 nM; GI50 (A2780): 210 nM; GI50 (DU-145): 48 nM; GI50 (PC-3): 160 nM; GI50 (HepG2): 230 nM; GI50 (MG-63): 750 nM; GI50 (MIA PaCa-2): 280 nM; GI50 (A549): 250 nM; GI50 (COR-L23 [19]): 105 nM; GI50 (COR-L23 [20]): 560 nM; GI50 (HuT78): 31 nM; GI50 (U-937): 52 nM; Activity (HCT-116 [21]): 21%; Activity (HCT-116 [22]): 21%; Activity (HCT-116 [23]): 10%; Activity (HCT-116 [24]): 48%; Ratio (Spleen): 8.3
